{
  "source": "paper PMC3580179",
  "about": "(Biopharmaceutics & drug disposition, 2010)",
  "key": {"Blood cell partitioning": {"assay": "Blood cell partitioning", "format": "in vitro ADME", "details": "rat, fresh pooled rat blood", "in_short": "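Fresh pooled rat blood spiked 1:100 with test compound in methanol (final 10 μg/mL). Incubated 2 h at 37°C in a shaking water bath. Plasma separated at once by centrifugation and assayed by HPLC-UV to give the blood-to-plasma concentration ratio (CB/CP). Run in triplicate.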"}, "[1]": {"assay": "Pharmacokinetics after oral administration to rats", "format": "in vivo, male Sprague-Dawley rats", "details": "rat; for Cmax / AUC(0-inf) / MRT / half-life: male, Sprague-Dawley, po"}, "[2]": {"format": "in vivo, Nrf2 wild type C57BL/6J (+/+) mice", "details": "for AUC / Cmax / MRT / Tmax: male, C57BL/6J, mouse, plasma", "in_short": "(§1)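 Age-matched male C57BL/6J mice, Nrf2 (+/+) or (−/−), 10–15 weeks old, on AIN-76A diet from 3 days before dosing. Dosed 500 mg/kg by oral gavage after an overnight fast, or 100 mg/kg i.p.; vehicle Cremophor EL/tween-80/ethanol/water (2:1:1:6). Composite sampling by heart puncture from 2 min (i.p. only) or 7.5 min to 36 h, three mice per time point. Non-compartmental analysis; t1/2 = ln2/kel from terminal slope.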"}, "[3]": {"format": "in vivo, Nrf2 knockout C57BL/6J (−/−) mice", "details": "for AUC0-∞ /Dose: Nrf2(−/−) mice; for AUC, folds increase: Nrf2(−/−) vs Nrf2(+/+) mice; for AUC / Cmax / MRT / Tmax / half-life: male, C57BL/6J, mouse, plasma", "in_short": "as §1"}, "[4]": {"assay": "Pharmacokinetics after intravenous administration to rats", "format": "in vivo, male Sprague-Dawley rats", "details": "rat; for MRT / Vd / clearance / half-life / AUC(0-inf): male, Sprague-Dawley; for AUC(0-inf): AUC0-∞", "in_short": "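Male Sprague-Dawley rats (250–300 g) with jugular vein cannulae, fed antioxidant-free AIN-76A diet and acclimatized 3 days. Single i.v. dose of 10 or 20 mg/kg via cannula in Cremophor EL/tween-80/ethanol/water (2:1:1:6). Blood (200 μL) sampled from 2 min to 36 h; plasma stored at −80°C and assayed by HPLC-UV. Non-compartmental analysis: log-linear trapezoidal AUC, CL = Dose/AUC0-∞, MRT = AUMC0-∞/AUC0-∞.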"}, "[5]": {"details": "p.o. 250 mg/kg, regular emulsion"}},
  "note": "Several values for one entry are separate records, joined by “and”; a condition that tells them apart may be missing. Equal values may be shown once. Read-outs that look alike come from different tables or passages of the source. Marks after values point to notes of the source that are not given here.",
  "data": [
    {"compound": "O=C(CC(=O)c1ccccc1)c1ccccc1", "note": "[DBM, 1,3-Diphenyl-1,3-propanedione]", "values": [
      {"measurement": "blood plasma ratio at 2 h, 10 μg/mL", "setting": "Blood cell partitioning", "result": "0.93 ± 0.19"},
      {"measurement": "Cmax", "setting": "[1]; in vivo, 250 mg/kg", "result": "2880 ± 740", "unit": "ng/mL"},
      {"measurement": "AUC(0-inf)", "setting": "[1]; plasma, 10 mg/kg", "result": "2250 ± 330", "unit": "ng·h/mL"},
      {"measurement": "Cmax", "setting": "[1]; plasma, 10 mg/kg", "result": "340 ± 40", "unit": "ng/mL"},
      {"measurement": "MRT", "setting": "[1]; plasma, 10 mg/kg", "result": "7.6 ± 2.3", "unit": "h"},
      {"measurement": "half-life", "setting": "[1]; plasma, 10 mg/kg", "result": "11 ± 3", "unit": "h"},
      {"measurement": "AUC(0-inf)", "setting": "[1]; plasma, 50 mg/kg", "result": "9460 ± 1620", "unit": "ng·h/mL"},
      {"measurement": "Cmax", "setting": "[1]; plasma, 50 mg/kg", "result": "1500 ± 410", "unit": "ng/mL"},
      {"measurement": "MRT", "setting": "[1]; plasma, 50 mg/kg", "result": "9.4 ± 2", "unit": "h"},
      {"measurement": "half-life", "setting": "[1]; plasma, 50 mg/kg", "result": "9.3 ± 2", "unit": "h"},
      {"measurement": "AUC(0-inf)", "setting": "[1]; plasma, 250 mg/kg", "result": "30400 ± 6890", "unit": "ng·h/mL"},
      {"measurement": "Cmax", "setting": "[1]; plasma, 250 mg/kg", "result": "3020 ± 660", "unit": "ng/mL"},
      {"measurement": "MRT", "setting": "[1]; plasma, 250 mg/kg", "result": "12 ± 4.3", "unit": "h"},
      {"measurement": "half-life", "setting": "[1]; plasma, 250 mg/kg", "result": "11 ± 8", "unit": "h"},
      {"measurement": "AUC0-∞ /Dose", "setting": "[1]; p.o. 10 mg/kg, regular emulsion", "result": "0.225 ± 0.033 (μg·h/mL)/(mg/kg)"},
      {"measurement": "Ka (absorption rate constant)", "setting": "[1]; p.o. 50 mg/kg, regular emulsion, Gastroplus three-compartment fitting", "result": "0.029 ± 0.046", "unit": "h⁻¹"},
      {"measurement": "AUC0-∞ /Dose", "setting": "[1]; [5]", "result": "0.122 ± 0.027 ^a (μg·h/mL)/(mg/kg)"},
      {"measurement": "fraction absorbed in GIT (deconvolution analysis)", "setting": "[1]; [5]", "result": 10.8, "unit": "%"},
      {"measurement": "Tmax", "setting": "[1]; p.o. 250 mg/kg, regular emulsion, 250 mg/kg", "result": "4.0 ± 2.0", "unit": "h"},
      {"measurement": "AUC0-∞ /Dose", "setting": "[2]; Nrf2(+/+) mice, i.p. 100 mg/kg", "result": "0.096 (μg·h/mL)/(mg/kg)"},
      {"measurement": "AUC0-∞ /Dose", "setting": "[2]; Nrf2(+/+) mice, p.o. 500 mg/kg", "result": "0.129 (μg·h/mL)/(mg/kg)"},
      {"measurement": "Apparent terminal t1/2", "setting": "[2]; Nrf2(+/+) mice, p.o. 500 mg/kg, 500 mg/kg", "result": 6.09, "unit": "h"},
      {"measurement": "AUC", "setting": "[2]; ip, 100 mg/kg", "result": 9620, "unit": "ng·h/mL"},
      {"measurement": "Cmax", "setting": "[2]; ip, 100 mg/kg", "result": 4560, "unit": "ng/mL"},
      {"measurement": "MRT", "setting": "[2]; ip, 100 mg/kg", "result": 2.76, "unit": "h"},
      {"measurement": "Tmax", "setting": "[2]; ip, 100 mg/kg", "result": 0.25, "unit": "h"},
      {"measurement": "AUC", "setting": "[2]; po, 500 mg/kg", "result": 64600, "unit": "ng·h/mL"},
      {"measurement": "Cmax", "setting": "[2]; po, 500 mg/kg", "result": 23200, "unit": "ng/mL"},
      {"measurement": "MRT", "setting": "[2]; po, 500 mg/kg", "result": 4.73, "unit": "h"},
      {"measurement": "Tmax", "setting": "[2]; po, 500 mg/kg", "result": 0.25, "unit": "h"},
      {"measurement": "peak plasma concentration", "setting": "[2]; mice, i.p. 100 mg/kg, genotype not given, context Nrf2(+/+)", "result": 20.4, "unit": "µM"},
      {"measurement": "AUC0-∞ /Dose", "setting": "[3]; i.p. 100 mg/kg", "result": "0.221 (μg·h/mL)/(mg/kg)"},
      {"measurement": "AUC0-∞ /Dose", "setting": "[3]; p.o. 500 mg/kg", "result": "0.171 (μg·h/mL)/(mg/kg)"},
      {"measurement": "AUC, folds increase", "setting": "[3]; i.p. 100 mg/kg", "result": 2.3, "unit": "fold"},
      {"measurement": "AUC, folds increase", "setting": "[3]; p.o. 500 mg/kg", "result": 1.3, "unit": "fold"},
      {"measurement": "apparent terminal half-life, fold increase", "setting": "[3]; Nrf2 knockout vs wild type mice, i.p. 100 mg/kg", "result": 2, "unit": "fold"},
      {"measurement": "AUC", "setting": "[3]; ip, 100 mg/kg", "result": 22100, "unit": "ng·h/mL"},
      {"measurement": "Cmax", "setting": "[3]; ip, 100 mg/kg", "result": 6860, "unit": "ng/mL"},
      {"measurement": "MRT", "setting": "[3]; ip, 100 mg/kg", "result": 5.15, "unit": "h"},
      {"measurement": "Tmax", "setting": "[3]; ip, 100 mg/kg", "result": 0.25, "unit": "h"},
      {"measurement": "half-life", "setting": "[3]; ip, 100 mg/kg", "result": 5.04, "unit": "h"},
      {"measurement": "AUC", "setting": "[3]; po, 500 mg/kg", "result": 85600, "unit": "ng·h/mL"},
      {"measurement": "Cmax", "setting": "[3]; po, 500 mg/kg", "result": 17400, "unit": "ng/mL"},
      {"measurement": "MRT", "setting": "[3]; po, 500 mg/kg", "result": 6.36, "unit": "h"},
      {"measurement": "Tmax", "setting": "[3]; po, 500 mg/kg", "result": 0.25, "unit": "h"},
      {"measurement": "half-life", "setting": "[3]; po, 500 mg/kg", "result": 8.52, "unit": "h"},
      {"measurement": "MRT", "setting": "[4]; plasma, iv, 10 mg/kg", "result": "10.4 ± 3.33", "unit": "h"},
      {"measurement": "Vd", "setting": "[4]; plasma, iv, 10 mg/kg", "result": "6.75 ± 1.85", "unit": "L/kg"},
      {"measurement": "clearance", "setting": "[4]; plasma, iv, 10 mg/kg", "result": 11.8, "unit": "mL/min/kg"},
      {"measurement": "half-life", "setting": "[4]; plasma, iv, 10 mg/kg", "result": "14.4 ± 5", "unit": "h"},
      {"measurement": "AUC(0-inf)", "setting": "[4]; plasma, iv, 10 mg/kg, i.v. 10 mg/kg", "result": "16500 ± 7850", "unit": "ng·h/mL"},
      {"measurement": "MRT", "setting": "[4]; plasma, iv, 20 mg/kg", "result": "10.2 ± 6.1", "unit": "h"},
      {"measurement": "Vd", "setting": "[4]; plasma, iv, 20 mg/kg", "result": "7.35 ± 4.26", "unit": "L/kg"},
      {"measurement": "clearance", "setting": "[4]; plasma, iv, 20 mg/kg", "result": 12, "unit": "mL/min/kg"},
      {"measurement": "half-life", "setting": "[4]; plasma, iv, 20 mg/kg", "result": "12 ± 5.34", "unit": "h"},
      {"measurement": "AUC(0-inf)", "setting": "[4]; plasma, iv, 20 mg/kg, i.v. 20 mg/kg", "result": "27900 ± 2400", "unit": "ng·h/mL"},
      {"measurement": "clearance", "setting": "[4]; whole blood, intravenous, 10 mg/kg", "result": "~12.7", "unit": "mL/min/kg"},
      {"measurement": "AUC0-∞ /Dose", "setting": "[4]; i.v. 10 mg/kg, 10 mg/kg", "result": "1.65 (μg·h/mL)/(mg/kg) and 1.65 ± 0.79 (μg·h/mL)/(mg/kg)"},
      {"measurement": "AUC0-∞", "setting": "[4]; i.v. 20 mg/kg, 20 mg/kg", "result": "28000 ± 2400", "unit": "ng·h/mL"},
      {"measurement": "AUC0-∞ /Dose", "setting": "[4]; i.v. 20 mg/kg, 20 mg/kg", "result": "1.40 (μg·h/mL)/(mg/kg) and 1.40 ± 0.12 (μg·h/mL)/(mg/kg)"}
    ]}
  ]
}
